This is a sample that favours compounds with a hit; in the whole collection about 2.2% have one here.
VIM-2 inhibitor: inhibitors of Pseudomonas aeruginosa VIM-2 metallo-beta-lactamase; purified VIM-2, nitrocefin hydrolysis, epi-absorbance fluorescence; inhibition, % at 5.6 µM; 290,000 tested, 0.89% active; AID 1527;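 active = inhibition above the mean of all tested compounds plus 3 SD, cutoff set per screening run, cut at about 7.5% in these data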;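 also: red hydrolysis product quenches plate fluorescence so inhibitors raise well fluorescence; 0% = enzyme with DMSO and 100% = DMSO without enzyme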
BCLXL inh: inhibitors of human Bcl-xL | Q07817 | GST-Bcl-xL / FITC-Bim BH3 peptide fluorescence polarization | inhibition, % at 10.9 µM | 320,000 tested, 0.7% active | AID 2129;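 active = inhibition above the mean of all tested compounds plus 3 SD, cutoff set per campaign, cut at about 30% in these data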;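 also: 0% = DMSO wells and 100% = unlabeled Bim-BH3 peptide competitor; inhibitors lower millipolarization by displacing the labeled peptide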
Target sequence (Q07817 whole entry, looked up): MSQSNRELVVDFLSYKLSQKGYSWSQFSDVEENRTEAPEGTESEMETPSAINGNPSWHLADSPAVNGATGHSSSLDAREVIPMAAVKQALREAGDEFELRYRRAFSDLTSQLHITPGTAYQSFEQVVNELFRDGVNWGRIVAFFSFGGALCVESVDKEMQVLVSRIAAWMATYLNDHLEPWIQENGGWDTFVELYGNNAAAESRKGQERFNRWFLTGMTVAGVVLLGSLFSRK
EBV gp42 block: inhibitors of Epstein-Barr virus glycoprotein 42; 220,000 tested, 0.42% active; AID 1085; inhibition, % (tested at 21.74 µM); Fluorescence polarization binding assay, mP read-out; in the data active = inhibition above about 50%
IMP-1 inhibitor: blocks Pseudomonas aeruginosa IMP-1 metallo-beta-lactamase. purified IMP-1, nitrocefin hydrolysis, epi-absorbance fluorescence. AID 1556. 290,000 tested, 0.45% active. inhibition, % at 5.6 µM;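 active = inhibition above the mean plus 3 SD of all compounds in the same screening run, cut at about 4.5% in these data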;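 also: 0% = IMP-1 with DMSO and 100% = DMSO wells lacking enzyme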
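Material – recombinant IMP-1 enzyme, purified · Amount – IMP-1 0.2 nM before substrate addition · Medium – HEPES buffer pH 7.1 with ZnSO4 and Brij 35 · Timing – 25 °C, 15 min preincubation, 25 min reaction · Measured by – plate fluorescence quenching by hydrolysis product, ex 480/em 530 nm · Read-out – percent enzyme inhibition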
MEX-5 binding: C. elegans MEX-5 TCR-2 RNA binding activity | 300,000 tested, 0.38% active | MEX-5/FITC-TCR2 RNA binding, fluorescence polarization; hits give low values | activity score (negative = inhibition of binding), % at 10 µM;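 active = inhibition past about -25% in most replicates, and total fluorescence under double the plate's negative control median, limit read from the data; inconclusive = replicates evenly split on the limit, or fluorescence at least double controls; inactive = too little inhibition in most replicates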;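 also: 0% = DMSO and -100% = 5 µM competing unlabeled TCR2 RNA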
Target sequence (Q9XUB2 whole entry, looked up): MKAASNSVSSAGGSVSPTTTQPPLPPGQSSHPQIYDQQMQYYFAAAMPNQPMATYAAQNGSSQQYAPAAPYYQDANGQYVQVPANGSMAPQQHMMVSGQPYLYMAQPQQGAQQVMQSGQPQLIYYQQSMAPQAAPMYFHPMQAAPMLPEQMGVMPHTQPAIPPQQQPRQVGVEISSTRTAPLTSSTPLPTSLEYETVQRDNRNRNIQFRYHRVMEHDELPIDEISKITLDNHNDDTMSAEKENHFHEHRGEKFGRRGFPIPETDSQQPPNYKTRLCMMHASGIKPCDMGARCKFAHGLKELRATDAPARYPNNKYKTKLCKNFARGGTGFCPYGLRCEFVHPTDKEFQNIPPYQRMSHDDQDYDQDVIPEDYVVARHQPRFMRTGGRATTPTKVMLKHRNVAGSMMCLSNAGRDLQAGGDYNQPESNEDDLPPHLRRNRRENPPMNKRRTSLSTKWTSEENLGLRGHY
GLD-1 RNA inh: GLD-1-TGE RNA interaction inhibition (C. elegans); inhibition, % at 5.96 µM; purified GLD-1 + fluorescein TGE RNA, fluorescence polarization; 320,000 tested, 0.44% active;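 active = percent inhibition above a per-plate cutoff, the plate mean of test compounds plus 3 SD, cut at about 30% in these data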;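 also: 0% = DMSO wells with GLD-1 and probe and 100% = wells lacking GLD-1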
* marks the source's active call; other numbers are inactive results; ? = inconclusive; . = no result given; + = active, no number.

SMILES	VIM-2 inhibitor	BCLXL inh	EBV gp42 block	IMP-1 inhibitor	MEX-5 binding	GLD-1 RNA inh
O=C1Nc2cc(C(=O)NCC3CCCO3)ccc2S/C1=C/c1ccccc1F (stereo not drawn)	1.4	3.6	.	-3.7	-7.7	-0.8
CSc1nnc(-c2ccco2)c(-c2ccco2)n1	-0.9	23.9	-11.6	-2.8	-10.8	5.1
CCOC(=O)C1=C(O)/C(=C\c2cc(C)n(-c3ccccc3F)c2C)N=C1C	1.3	48.1*	9.0	0.3	-3.4	28.8
COc1cc(/C=C2\C(=O)NN(c3ccccc3)C2=O)cc([N+](=O)[O-])c1O	-3.9	16.8	-15.9	-1.6	-29.6*	1.7
CCOC(=O)[C@@H]1[C@H]2COc3ccc(Br)cc3[C@H]2N2C(=O)N(c3ccc(F)cc3)C(=O)[C@@]12C	0.6	1.1	.	-1.4	-1.2	-5.7
CCCCOc1ccc(-c2nc(SCC(N)=O)n[nH]2)cc1	0.0	5.7	-16.3	5.2*	0.2	3.6
Nc1ccccc1-c1ccccc1N	-3.8	0.3	-17.9	-2.4	-0.2	0.4
Cn1cc(/C=C2\SC(=S)N(NC(=O)c3cccc(Cl)c3)C2=O)c2ccccc21	-2.3	.	164.9*	-2.8	.	.
C=CC[N+](C)(C)CCN1C(=O)C2C(c3ccccc3)C=CC(c3ccccc3)C2C1=O (stereo not drawn)	2.4	2.3	-14.3	2.6	-0.2	2.9
Oc1ccc(-c2c(C3=CCCCC3)sc3ccccc23)cc1	0.0	0.1	.	5.1*	0.3	-4.4
CS(=O)(=O)N1CCc2ccc(NC(=O)C3CCCO3)cc2C1 (stereo not drawn)	-1.9	4.5	.	-1.7	-1.3	2.8
O=C1CSC(=S)N1/N=C/c1ccc2c(c1)OCCO2	-1.1	12.3	.	1.6	-2.7	-13.3
Cn1c(NC2CCCCC2)cc(=O)n(C)c1=O	-3.3	4.8	.	-3.6	-3.4	-1.8
Cc1cc(F)ccc1Oc1cc(NN2CCCCC2)c([N+](=O)[O-])cc1[N+](=O)[O-]	0.0	0.0	.	-1.5	-1.0	0.3
Cc1cc(OCC(=O)NCc2ccccn2)c2c(C)c(C)c(=O)oc2c1	9.0*	0.0	.	-0.3	-1.1	4.3
CCOc1ccc(-c2n[nH]c(=S)n2Cc2ccccc2)cc1	3.5	-17.6	.	-4.1	-2.2	5.4
O=S(=O)(c1ccccc1)N1CCC(n2cnc3ccccc32)CC1	0.4	5.7	.	-2.1	0.3	4.9
CCCNC(=O)Cn1c(=O)/c(=C\c2ccc(-c3cccc([N+](=O)[O-])c3)o2)s/c1=C\C(=O)C(C)(C)C	1.2	-21.1	68.7*	-1.5	-2.2	-28.3
CC(C)N(C(=O)CSc1nnc(NC(=O)c2cccs2)s1)C(C)C	10.0*	2.0	-10.9	-2.6	-1.2	3.0
Cc1[nH]c2nc3ccccc3n2c(=O)c1CCC(C)C	-1.6	-0.3	.	-2.4	0.7	5.4
Cc1ccc2cc3c(N)c4c(C)ccc(C)c4nc3nc2c1	2.8	.	147.8*	-1.7	-4.2	.
CCOC(=O)C1CCN(C(=O)CCC(=O)NNc2nc3ccccc3c3nc(C)nn23)CC1	-5.2	6.8	.	-0.6	-48.0*	-0.1
CCC1(C)CC(C(N)=S)CCO1 (stereo not drawn)	-0.6	11.3	-31.9	5.3*	-4.9	0.4
c1ccc(C2=Nn3c(nnc3-c3ccco3)SC2)cc1	8.3*	10.0	-14.7	0.0	0.7	6.5
COc1ccc(CNC(=O)C2CCN(S(=O)(=O)c3ccc4c(c3)CC(C)N4C(C)=O)CC2)cc1 (stereo not drawn)	-5.2	0.3	.	-2.1	-2.0	-9.4
SMILES	VIM-2 inhibitor	BCLXL inh	EBV gp42 block	IMP-1 inhibitor	MEX-5 binding	GLD-1 RNA inh
CCN(C(=O)c1cccs1)C1CCS(=O)(=O)C1 (stereo not drawn)	.	.	.	.	0.7	.
Cn1c(=N)c(S(=O)(=O)c2ccc(F)cc2)cc2c(=O)n3ccccc3nc21	1.2	12.8	-27.1	-4.3	-1.3	-5.4
N#C/C(=C\c1ccc(-c2nc3ccccc3s2)o1)C(N)=O	-1.4	18.9	-18.6	-3.4	-8.4	-2.6
Oc1ccc(-c2cnns2)c(O)c1	3.8	18.1	-32.8	2.3	-61.4*	18.8
O=C(O)c1cccc(Nc2nc(-c3cc4ccccc4oc3=O)cs2)c1	0.9	.	.	6.2*	-2.3	.
O=C(c1cc(F)ccc1F)C1CCCN(C(=O)CCCN2CCCCC2=O)C1 (stereo not drawn)	-2.1	50.8*	-7.6	-2.6	-0.7	3.5
N#Cc1ccsc1NC(=O)CN1CCCCCC1	-3.1	2.6	-1.1	-1.9	1.4	14.4
Cc1ccc(NC2=Nc3ccccc3N3C2=Nc2c(c(C)nn2-c2ccccc2)C3c2ccc(O)c(O)c2)cc1 (stereo not drawn)	-2.2	.	77.9*	-2.3	.	.
CN1CCc2nc(SCC(=O)Nc3cccc(F)c3)c(C#N)c(-c3cccs3)c2C1	0.3	39.4*	26.9	-0.3	0.6	17.0
CC1(OC(=O)C2CCCC2)C(=O)C=C2C=C(c3ccsc3)N(Cc3ccco3)C=C2C1=O (stereo not drawn)	.	34.0*	-2.7	.	-3.1	11.6
Cc1cccc(C2Nc3ccccc3C(=O)N2NC(=O)c2ccc([N+](=O)[O-])cc2)n1 (stereo not drawn)	-2.3	3.6	-18.4	-0.5	-54.2*	10.1
CCC1(C(=O)OC)NC(c2ccccc2OC)C2C(=O)N(C)C(=O)C21 (stereo not drawn)	-2.8	58.2*	-28.4	-2.0	-2.1	10.6
Cc1ccc(NC(=O)c2sc3nc4c(c(-c5ccco5)c3c2N)CCC4)cc1	0.5	28.3	9.2	-1.5	-55.3*	63.5*
COc1ccc(CN2CCCC(CO)(Cc3ccc(F)cc3)C2)c(OC)c1OC (stereo not drawn)	-1.6	2.1	.	0.0	-1.1	5.4
O=C(CN1CCN(c2ccc(O)cc2)CC1)Nc1ccc(S(=O)(=O)N2CCCC2)cc1	.	.	.	.	.	-0.2
COc1ccc(/C=C2\N=C(c3c(-c4ccccc4)noc3C)OC2=O)cc1OC	-0.9	5.6	56.9*	-1.1	5.2	4.5
NNC(=O)c1ccc(COc2cccc3cccnc23)cc1	2.8	5.7	-19.2	3.7	-0.9	1.3
Cc1ccccc1C(=O)Nc1ccnn1C1CCN(C2CCSCC2)CC1	-2.1	35.7*	.	-2.2	-12.9	11.5
Cc1cc2oc(=O)cc(CN3CCN(Cc4ccccc4)CC3)c2cc1O	-0.9	-3.0	.	-1.5	-1.9	3.5
CC(=O)NN1C(=O)c2ccccc2NC1c1ccccn1 (stereo not drawn)	-5.5	-0.7	2.5	-4.8	-0.6	5.3
CCN(CCn1cccn1)C(=O)CC1C(=O)NCCN1CCc1ccccc1 (stereo not drawn)	-0.5	15.8	.	-1.7	-2.3	7.6
CCC(C)(C)n1nnnc1C(C(C)C)N(Cc1ccco1)Cc1cc2cc3c(cc2[nH]c1=O)OCO3 (stereo not drawn)	-2.0	45.5*	-18.8	-0.7	0.3	28.1
O=C(O)CSc1nc2sc3c(c2c(=O)n1-c1ccccc1)CCC3	-0.6	10.3	-12.5	-2.9	-1.5	0.1
CC(=O)c1cccc(NC(=O)Cn2cnc(S(=O)(=O)N3CCCC3)c2)c1	-5.0	4.3	.	-1.1	0.1	3.6
O=C1COc2ccc(C(=O)CSc3nnc(Cc4cccs4)n3-c3ccccc3)cc2N1	2.1	2.3	-15.8	-1.1	1.4	7.8
CN1CCN(Cc2oc(CO)cc(=O)c2O)CC1	1.4	7.4	5.9	1.2	-1.3	2.2
CNC(=O)/C(C#N)=C/c1ccc(-c2nc3ccccc3s2)o1	-1.5	9.7	9.9	-3.1	-67.3*	6.1

Screens (PubChem BioAssay)
